RGS4 block: human RGS4 inhibition; HEK293 M3R/RGS4 inducible, Fluo-4 calcium flux; hits give high values; triggered by carbachol at its EC20; AID 463165; 0.45% of 310,000 active; B-score at 10 µM;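 active = B-score, a plate-corrected calcium signal, over three deviations above library mean, with baseline fluorescence within five deviations of library mean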;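 also: RGS4 expression induced by doxycycline in cells with stable M3 receptor; B-score is computed from the integrated fluorescence ratio over baseline after carbachol; higher B-score means a larger calcium signal and so more RGS4 inhibition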
Target sequence (P49798 whole entry, looked up): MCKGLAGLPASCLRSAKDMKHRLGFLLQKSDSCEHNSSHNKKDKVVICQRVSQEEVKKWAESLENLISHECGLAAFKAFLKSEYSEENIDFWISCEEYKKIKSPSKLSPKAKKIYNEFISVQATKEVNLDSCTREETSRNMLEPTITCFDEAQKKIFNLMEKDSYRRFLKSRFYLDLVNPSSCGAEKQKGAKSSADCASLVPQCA
MrgX1 ag: human MrgX1 receptor agonism, primary screen; 0.44% of 310,000 active; Q96LB2; MrgX1-HEK293 cells, Fluo-4 calcium fluorescence, agonist mode; hits give high values; AID 588627; B-score at 10 µM;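 active = calcium response B-score plate-corrected fluorescence ratio at least 3 library SD, with starting fluorescence B-score inside 5 SD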
Target sequence (Q96LB2 whole entry, looked up): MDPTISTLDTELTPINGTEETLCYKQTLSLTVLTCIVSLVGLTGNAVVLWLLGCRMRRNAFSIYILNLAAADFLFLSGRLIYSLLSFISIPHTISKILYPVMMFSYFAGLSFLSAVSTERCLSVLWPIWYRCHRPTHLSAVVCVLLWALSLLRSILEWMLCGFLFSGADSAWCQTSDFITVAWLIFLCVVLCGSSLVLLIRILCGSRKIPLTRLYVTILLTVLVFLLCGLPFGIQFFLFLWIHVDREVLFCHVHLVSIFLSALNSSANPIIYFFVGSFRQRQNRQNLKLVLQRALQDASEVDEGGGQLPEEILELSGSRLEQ
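Material: MrgX1-expressing HEK293 cells / Dosing: compound as first of three additions / Incubation: overnight seeding, then 1 h dark dye loading / Signal: Fluo-4 NW calcium fluorescence / Evaluation: B-scored fluorescence response ratio / Benchmarks: positive and negative control wells on each plate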
MrgX1 PAM: allosterically activates human MrgX1 receptor signaling; AID 588675; MrgX1-HEK293, Fluo-4 calcium flux, FDSS; hits give high values; 0.63% of 310,000 active; B-score at 10 µM;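 active = plate-corrected calcium response at least 3 library SD above typical, normal starting fluorescence, not activating the receptor alone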;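 also: compound read alongside a low EC10 to EC30 dose of BAM8-22 agonist; peak minus trough fluorescence over baseline measured at the second addition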
MrgX1 antagonist: blocks BAM8-22 activation of human MrgX1 receptor; Q96LB2; MRGX1-HEK293 calcium flux, Fluo-4, BAM8-22 antagonism; hits give low values; B-score at 10 µM; 1.3% of 310,000 active;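 active = calcium-response B-score plate-corrected more than 3 library SD below zero, starting fluorescence within 5 deviations, no agonist response on first addition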;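 also: peak minus trough fluorescence over baseline after final BAM8-22 challenge near maximal dose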
RGS4 act: potentiators or activators of RGS4 | HEK293 M3R/inducible RGS4, carbachol calcium flux Fluo4; hits give low values | B-score at 10 µM | 0.92% of 310,000 active | AID 463111;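 active = B-score of the integrated calcium signal more than 4 SD below the library mean, with starting fluorescence not abnormally high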;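 also: negative B-score means reduced calcium response which marks RGS4 activation or potentiation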
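Material: Inducible-RGS4 HEK293 cells carrying M3 receptor; also added: carbachol at ECmax as muscarinic agonist stimulus; incubation: compound preincubation 20 min at room temperature before agonist; signal: Fluo4-AM (2 µM) calcium-flux fluorescence, kinetic read; measure: integrated calcium ratio converted to B score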
MrgX1 antag conf: human MrgX1 receptor antagonism, re-confirmation screen; shares compounds with MrgX1 antagonist; MrgX1-HEK293, BAM8-22 calcium flux, Fluo-4; hits give low values; remaining BAM8-22 calcium response % of control (hits give low values), % at 10 µM; 19% of 2,300 active; AID 602420;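 active = remaining agonist calcium response no higher than 100% minus 3 SD of agonist-only control wells, with starting fluorescence near control levels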;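 also: agonist BAM8-22 given at a near maximal EC90 to ECmax level; peak minus minimum fluorescence divided by baseline after agonist addition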
HEK293 Ca flux: counter-screen for MrgX1 antagonists: effect in parental HEK293 cells; fluorescence ratio F(max-min)/F0 at 10 µM; 2% of 4,000 active; shares compounds with MrgX1 antagonist; Fluo-4 calcium fluorescence, FDSS;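 active = duplicate-averaged calcium fluorescence ratio at least three times the standard deviation of buffer wells, a nonspecific response in parental cells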
HEK293 Ca counter: activity in parental HEK293 cells without MrgX1; shares compounds with MrgX1 antagonist; parental HEK293 calcium flux, Fluo-4 fluorescence ratio; hits give high values; fluorescence ratio F(max-min)/F0 at 10 µM; 0.4% of 4,000 active;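 active = calcium fluorescence ratio, averaged over duplicates, at least 3 SD of the buffer-well ratio, meaning a nonspecific response in receptor-free cells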;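 also: untransfected parental HEK293 lacking MrgX1 used as counterscreen for MrgX1 allosteric activators; fluorescence change taken during the second addition on a kinetic imager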
HEK293 Ca cntr2: counter-screen for MrgX1 activators: effect in parental HEK293 cells; shares compounds with MrgX1 antagonist; Fluo-4 calcium fluorescence (FDSS); hits give high values; fluorescence ratio F(max-min)/F0 at 10 µM; 8.7% of 4,000 active; AID 624115;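 active = calcium fluorescence ratio at least three times the spread of buffer wells, meaning a non-specific response in parental cells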
The depositor's hits bear a star; i = inactive; . = not tested or not shown. This is a sample that favours compounds with a hit; in the whole collection about 3.5% have one here.

SMILES	RGS4 block	MrgX1 ag	MrgX1 PAM	MrgX1 antagonist	RGS4 act	MrgX1 antag conf	HEK293 Ca flux	HEK293 Ca counter	HEK293 Ca cntr2
COc1ccccc1NS(=O)(=O)c1cc(C(=O)NCC(C)(C)N2CCOCC2)ccc1C	i	i	i	i	i	.	.	.	.
COc1ccc(CCC(=O)NNC(=O)Cn2nc(C)cc2C)cc1	i	i	i	i	i	.	.	.	.
O=C(O)[C@H](Cc1ccccc1)N1C(=O)c2c(Cl)c(Cl)c(Cl)c(Cl)c2C1=O	i	i	i	-8.65*	i	i	i	i	i
O=C(NNC(=O)C1CCCN(c2ncccn2)C1)c1ccncc1 (configuration not stated)	i	i	i	i	i	.	.	.	.
Cc1c(C(=O)N(CCc2ccccc2)Cc2ccccc2)cccc1[N+](=O)[O-]	i	i	i	i	i	.	.	.	.
COc1ccc(Nc2nc(NCCO)nc(N3CCCC3)n2)cc1	i	i	i	-5.52*	i	i	i	i	i
Cc1cccnc1NC(=S)NC(=O)c1cncc(Br)c1	i	i	i	-4.55*	i	i	i	i	i
COc1ccc(C)cc1NC(=O)CCN1CC(C)OC(C)C1 (configuration not stated)	i	i	i	-5.12*	i	i	i	i	i
CCOc1ccc(N(CC(=O)NCc2ccccc2Cl)S(=O)(=O)c2c(C)noc2C)cc1	i	i	i	i	i	.	.	.	.
O=C(CNS(=O)(=O)c1ccc([N+](=O)[O-])cc1)N/N=C/c1ccc(O)cc1O	i	i	i	-12.8*	i	40.5%*	i	63.1*	i
Oc1c(Br)cc(Br)cc1C=Nc1cccc2ncccc12	i	i	i	-7.06*	i	82.6%*	i	i	i
CCS(=O)(=O)N1CCC(C(=O)NCc2ccc(OC)cc2)CC1	i	i	i	-6.33*	i	i	i	i	i
C=CCn1c(-c2ccc(S(=O)(=O)N3CCOCC3)cc2)csc1=Nc1ccccc1	i	i	i	-7.91*	i	i	i	i	i
O=C(c1ccc2ccccc2n1)N(CCO)Cc1ccccc1	i	i	i	i	i	.	.	.	.
CC(C(=O)N=c1sc2ccccc2n1C)N1C(=O)C2CC=CCC2C1=O (configuration not stated)	i	i	i	-4.75*	i	i	i	i	i
CC(C)(C)c1nc[nH]c(=O)c1Br	i	i	i	i	i	.	.	.	.
CC(=O)N1CCC(N(CCCOC(C)C)S(=O)(=O)c2ccc([N+](=O)[O-])cc2)CC1	i	i	i	i	i	.	.	.	.
CCC(C)c1ccc(O)c(NC(=O)c2cccnc2)c1 (configuration not stated)	i	i	i	i	i	.	.	.	.
Cc1onc(-c2c(F)cccc2Cl)c1C(=O)Nc1nnc(C(F)(F)F)s1	i	i	i	-5.08*	i	85.4%*	i	i	i
Cc1c(Cc2ccccc2)sc(/N=C/c2ccc3ccccc3c2)c1C(N)=O	.	i	i	i	.	.	.	.	.
Cc1ccc(N2CCC(N3CCN(C)C(CCO)C3)CC2)cc1 (configuration not stated)	i	i	i	-4.95*	i	i	i	i	i
COc1cccc2c1Oc1cc([N+](=O)[O-])cc(N(C)C(C)=O)c1C=C2	i	i	i	i	i	.	.	.	.

Source: PubChem (Johns Hopkins Ion Channel Center)
